Reference: ChEMBL document CHEMBL1255528, “Chemical investigation of drug-like compounds from the Australian tree, Neolitseadealbata” (Bioorg Med Chem Lett, 2010)
Counter-ions that a name gives are not always drawn.

Columns and labels:
[1] = test system: A549; assay: Cytotoxicity against human A549 cells after 72 hrs by alamar blue assay; assay type: functional, cell-based; settings: A549, 72 h
How it was run: (§1)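 Screened across a human panel: A549 lung adenocarcinoma, HeLa cervical adenocarcinoma, MCF-7 breast, LNCaP and PC3 prostate, plus non-cancer HEK 293 embryonic kidney and NFF neonatal foreskin fibroblasts. IC50 reported as mean ± SD of two independent experiments.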

[2] = test system: PC-3; assay: Cytotoxicity against human PC3 cells after 72 hrs by alamar blue assay; assay type: functional, cell-based; settings: PC-3, 72 h; how it was run: as §1
[3] = Cytotoxicity against HEK cells after 72 hrs by alamar blue assay; assay type: cell-based; settings: Homo sapiens, HEK293, 72 h; how it was run: as §1
[4] = test system: HeLa; assay: Cytotoxicity against human HeLa cells after 72 hrs by alamar blue assay; assay type: functional, cell-based; how it was run: as §1
[5] = test system: LNCaP; assay: Cytotoxicity against human LNCAP cells after 72 hrs by alamar blue assay; assay type: functional, cell-based; how it was run: as §1
[6] = test system: MCF7; assay: Cytotoxicity against human MCF7 cells after 72 hrs by alamar blue assay; assay type: functional, cell-based; settings: MCF7, 72 h; how it was run: as §1
[7] = test system: NFF; assay: Cytotoxicity against human NFF after 72 hrs by alamar blue assay; assay type: cell-based; how it was run: as §1
[8] = Cytotoxicity against HEK cells at 100 uM after 72 hrs by alamar blue assay; assay type: cell-based, HEK293; settings: human; for cytotoxicity at 72 h, 100 µM: HEK cells, read-out: INH
How it was run: (§2)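 Non-cancer human cell lines, human embryonic kidney 293 (HEK 293) and neonatal foreskin fibroblasts (NFF), screened in parallel with a panel of five cancer lines. Growth inhibition is reported as percent inhibition at a single test concentration of 100.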

[9] = test system: MCF7; assay: Cytotoxicity against human MCF7 cells at 100 uM after 72 hrs by alamar blue assay; assay type: functional; settings: MCF7, 72 h
How it was run: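 Single-concentration screen on MCF-7 breast cancer cells within the same human cell-line panel. Percent growth inhibition calculated at the one test concentration rather than as an IC50.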

[10] = test system: NFF; assay: (§3) Cytotoxicity against human NFF at 100 uM after 72 hrs by alamar blue assay; assay type: cell-based; settings: nff, 72 h, 100 µM; how it was run: as §2
[11] = as §3; assay type: cell-based; settings: NFF cells, read-out: INH; how it was run: as §2

Compound: COc1cc2c(cc1O)C[C@@H]1NCCc3cc(O)c(OC)c-2c31
- IC50 [1]: > 100 µM
- IC50 [2]: > 100 µM
- IC50 [3]: > 100 µM
- IC50 [4]: > 100 µM
- IC50 [5]: > 100 µM
- IC50 [6]: > 100 µM
- IC50 [7]: > 100 µM

Compound: COc1ccc2c(c1O)[C@H](Cc1ccc(O)cc1)NCC2
- IC50 [1]: > 100 µM
- IC50 [2]: > 100 µM
- IC50 [3]: > 100 µM
- IC50 [4]: > 100 µM
- IC50 [5]: > 100 µM
- IC50 [6]: > 100 µM
- IC50 [7]: > 100 µM

Compound: COc1cc2c(cc1O)C[C@@H]1NCCc3cc4c(c-2c31)OCO4
- cytotoxicity at 72 h, 100 µM [8]: 55%
- IC50 [1]: 16 µM
- inhibition at 100 µM [9]: 52%
- IC50 [2]: 36.4 µM
- IC50 [4]: 28.1 µM
- IC50 [5]: 27.4 µM
- IC50 [7]: > 100 µM

Compound: C[N@@+]1([O-])CCc2cc3c(c4c2[C@H]1Cc1ccccc1-4)OCO3.O=C(O)C(F)(F)F (stereo in doubt; 4)
- inhibition (INH) [10]: 66%
- inhibition (INH) ([8]; hek293, 72 h, 100 µM, 72 h): 49%

Compound: CC[C@]1(O)C[C@H]2CN(CCc3c([nH]c4ccccc34)[C@@](C(=O)OC)(c3cc4c(cc3OC)N(C=O)[C@H]3[C@@](O)(C(=O)OC)[C@H](OC(C)=O)[C@]5(CC)C=CCN6CC[C@]43[C@@H]65)C2)C1 [VINCRISTINE SULFATE]
- IC50 [2]: 0.011 µM
- IC50 [5]: 0.0029 µM

Compound: COc1cc2c(cc1O)C[C@H]1c3c(cc(O)c(OC)c3-2)CCN1C
- IC50 [1]: > 100 µM
- IC50 [2]: > 100 µM
- IC50 [3]: > 100 µM
- IC50 [4]: > 100 µM
- IC50 [5]: > 100 µM
- IC50 [6]: > 100 µM
- IC50 [7]: > 100 µM

Compound: C[N@@+]1([O-])CCc2cc3c(c4c2[C@H]1Cc1ccccc1-4)OCO3 (stereo in doubt; 3)
- cytotoxicity at 72 h, 100 µM [11]: 83%
- cytotoxicity at 72 h, 100 µM [8]: 61%
- IC50 [1]: > 100 µM
- IC50 [2]: > 100 µM
- IC50 [4]: > 100 µM
- IC50 [5]: > 100 µM
- IC50 [6]: > 100 µM

Compound: COc1ccc2c(c1O)[C@H](Cc1ccc(O)cc1)N(C)CC2
- IC50 [1]: > 100 µM
- IC50 [2]: > 100 µM
- IC50 [3]: > 100 µM
- IC50 [4]: > 100 µM
- IC50 [5]: > 100 µM
- IC50 [6]: > 100 µM
- IC50 [7]: > 100 µM

Compound: CN1CCc2cc3c(c4c2[C@H]1Cc1ccccc1-4)OCO3
- IC50 [1]: 3.4 µM
- IC50 [2]: 7.7 µM
- IC50 [3]: 15.9 µM
- IC50 [4]: 16.6 µM
- IC50 [5]: 12.7 µM
- IC50 [6]: 17.7 µM
- IC50 [7]: 15.2 µM

Compound: CC(=O)O[C@H]1C(=O)[C@@]2(C)[C@H]([C@H](OC(=O)c3ccccc3)[C@]3(O)C[C@H](OC(=O)[C@H](O)[C@@H](NC(=O)c4ccccc4)c4ccccc4)C(C)=C1C3(C)C)[C@]1(OC(C)=O)CO[C@@H]1C[C@@H]2O [PACLITAXEL]
- IC50 [1]: 0.0038 µM
- IC50 [3]: 0.0039 µM
- IC50 [4]: 0.0089 µM
- IC50 [6]: 0.0044 µM
- IC50 [7]: 0.0047 µM

Compound: Oc1ccc2c(c1)-c1c3c(cc4c1[C@@H](C2)NCC4)OCO3
- IC50 [1]: 28.2 µM
- IC50 [2]: 23 µM
- IC50 [3]: 59.7 µM
- IC50 [4]: 4 µM
- IC50 [5]: 13.8 µM
- IC50 [6]: 27.4 µM
- IC50 [7]: 42.6 µM
